≈ marks a conversion by molar mass, not a printed value.
Key:
Fusobacterium = assay: In vitro antimicrobial activity against anaerobic bacteria fusobacterium symbiosum 1470; assay type: functional
Chlamydia trachomatis = assay: In vitro antimicrobial activity against chlamydia trachomatis.; assay type: functional
Collinsella aerofaciens = assay: In vitro antimicrobial activity against anaerobic bacteria eubacterium aerofaciens 1235; assay type: functional
Streptococcus pneumoniae [1] = assay: In vivo effective dose against experimental infections in mice Streptococcus pneumoniae park when administered sc; assay type: functional
Clostridium perfringens = assay: In vitro antimicrobial activity against anaerobic bacteria clostridium perfringens 81,; assay type: functional
[2] = system: Staphylococcus epidermidis; assay: In vitro antimicrobial activity against Staphylococcus epidermidis EPI1; assay type: functional
Streptococcus [3] = assay: In vitro antimicrobial activity against aerobic bacteria Streptococcus B 8
Haemophilus influenzae [4] = assay: In vitro antimicrobial activity against aerobic bacteria Haemophilus influenzae 465; assay type: functional
[5] = system: Staphylococcus epidermidis; assay: In vitro antimicrobial activity against aerobic bacteria Streptococcus epi 222; assay type: functional
Staphylococcus aureus [6] = assay: In vivo effective dose against experimental infections in mice Staphylococcus aureus X1 when administered orally; assay type: functional; conditions: po
Streptococcus pneumoniae [7] = assay: In vitro antimicrobial activity against aerobic bacteria Streptococcus pneumoniae B1-438; assay type: functional, streptococcus pneum
Bacteroides fragilis [8] = assay: In vitro antimicrobial activity against anaerobic bacteria bacteroides fragilis 111; assay type: functional
Streptococcus [9] = assay: In vitro antimicrobial activity against aerobic bacteria Streptococcus C 24
Staphylococcus aureus [10] = assay: In vitro antimicrobial activity against aerobic bacteria Staphylococcus aureus V41; assay type: functional
Streptococcus pyogenes [11] = assay: Activity against Streptococcus pyogenes C203 when administered sc; assay type: functional
Method in brief: (§1)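 Mouse protection test: infected mice were dosed twice, at 1 and 5 h postinfection, either subcutaneously or orally. […] The result is expressed as ED50 in mg/kg × 2.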

Streptococcus sanguinis = assay: In vitro antimicrobial activity against aerobic bacteria Streptococcus sanguis MX132; assay type: functional
Streptococcus [12] = assay: In vitro antimicrobial activity against aerobic bacteria Streptococcus D 8043
Eikenella corrodens = assay: In vitro antimicrobial activity against anaerobic bacteria bacteroides corrodens 1874; assay type: functional
Staphylococcus aureus [13] = assay: In vitro antimicrobial activity against aerobic bacteria Staphylococcus aureus V135; assay type: functional
Staphylococcus aureus [14] = assay: In vivo effective dose against experimental infections in mice Staphylococcus aureus X1 when administered sc; assay type: functional
Staphylococcus aureus [15] = assay: In vitro antimicrobial activity against aerobic bacteria Staphylococcus aureus V140,; assay type: functional
Streptococcus [16] = assay: In vitro antimicrobial activity against aerobic bacteria Streptococcus B 5; assay type: functional
[17] = In vitro antimicrobial activity against anaerobic bacteria peptostreptococcus intermedius 1264; assay type: functional
Anaerococcus prevotii = assay: In vitro antimicrobial activity against anaerobic bacteria peptococcus prevoti 1281; assay type: functional
[18] = system: Prevotella melaninogenica; assay: In vitro antimicrobial activity against anaerobic bacteria bacteroides melaninogenicus 1856,; assay type: functional
Enterococcus faecium = assay: In vitro antimicrobial activity against Streptococcus faecium X66; assay type: functional, streptococcus fae-cium
[19] = system: Peptoniphilus asaccharolyticus; assay: In vitro antimicrobial activity against anaerobic bacteria peptococcus asaccharolyticus 1302; assay type: functional
Staphylococcus aureus [20] = assay: In vitro antimicrobial activity against aerobic bacteria Staphylococcus aureus 513E; assay type: functional
[21] = system: Haemophilus parainfluenzae; assay: In vitro antimicrobial activity against aerobic bacteria Haemophilus parainfluenzae 9796; assay type: functional
Streptococcus [22] = assay: In vitro antimicrobial activity against aerobic bacteria Streptococcus D 2041
Cutibacterium acnes = assay: In vitro antimicrobial activity against anaerobic bacteria propionibacterium acnes 79; assay type: functional
Bacteroides fragilis [23] = assay: In vitro antimicrobial activity against anaerobic bacteria bacteroides fragilis 1936B,; assay type: functional
Streptococcus pneumoniae [24] = assay: In vitro antimicrobial activity against Streptococcus pneumoniae; assay type: functional
Phocaeicola vulgatus = assay: In vitro antimicrobial activity against anaerobic bacteria bacteroides vulgatus 1211; assay type: functional
[25] = system: Prevotella melaninogenica; assay: In vitro antimicrobial activity against anaerobic bacteria bacteroides melaninogenicus 2736; assay type: functional
[26] = system: Bacteroides thetaiotaomicron; assay: In vitro antimicrobial activity against anaerobic bacteria bacteroides thetaiotaomicron 1438; assay type: functional
Clostridium septicum = assay: In vitro antimicrobial activity against anaerobic bacteria clostridium septicum 1128; assay type: functional
Streptococcus pyogenes [27] = assay: In vivo activity against experimental infections in rodent caused by Streptococcus pyogenes C203 when administered orally; assay type: functional; conditions: po
Bacteroides fragilis [28] = assay: In vitro antimicrobial activity against anaerobic bacteria bacteroides fragilis 1877; assay type: functional
Streptococcus pyogenes [29] = assay: In vivo pyogenes C203 when administered sc; assay type: functional
Haemophilus influenzae [30] = assay: In vitro antimicrobial activity against aerobic bacteria Haemophilus influenzae 76; assay type: functional
Streptococcus pneumoniae [31] = assay: In vivo effective dose against experimental infections in mice Streptococcus pneumoniae park when administered orally; assay type: functional; conditions: po
[32] = system: Fusobacterium necrophorum; assay: In vitro antimicrobial activity against anaerobic bacteria usobacterium necrophorum 6054A; assay type: functional
Staphylococcus aureus [33] = assay: In vitro antimicrobial activity against aerobic bacteria Staphylococcus aureus X400; assay type: functional
Staphylococcus aureus [34] = assay: In vitro antimicrobial activity against Staphylococcus aureus X1; assay type: functional
[35] = system: Peptostreptococcus anaerobius; assay: In vitro antimicrobial activity against anaerobic bacteria peptostreptococcus anaerobius 1428,; assay type: functional
Haemophilus influenzae [36] = assay: In vitro antimicrobial activity against Haemophilus influenzae.; assay type: functional
Streptococcus [37] = assay: In vitro antimicrobial activity against aerobic bacteria Streptococcus D 9960
Streptococcus [38] = assay: In vitro antimicrobial activity against aerobic bacteria Streptococcus G Kruder
Streptococcus pyogenes [39] = assay: In vitro antimicrobial activity against Streptococcus pyogenes C203; assay type: functional
Haemophilus influenzae [40] = assay: In vitro antimicrobial activity against aerobic bacteria Haemophilus influenzae MX366,; assay type: functional
Streptococcus viridans = assay: In vitro antimicrobial activity against aerobic bacteria Streptococcus viridans 9943; assay type: functional
Clostridioides difficile = assay: In vitro antimicrobial activity against anaerobic bacteria Clostridium difficile 2994; assay type: functional
[41] = system: Staphylococcus epidermidis; assay: In vitro antimicrobial activity against aerobic bacteria Streptococcus epi 270; assay type: functional
Streptococcus pyogenes [42] = assay: Activity against Streptococcus pyogenes C203 when administered orally; assay type: functional; conditions: po; method in brief: as §1

CC[C@H]1OC(=O)C[C@@H](O)[C@H](C)[C@@H](O[C@@H]2O[C@H](C)[C@@H](O)[C@H](N(C)C)[C@H]2O)[C@@H](CC=O)C[C@@H](C)C(=O)/C=C/C(C)=C/[C@@H]1CO[C@@H]1O[C@H](C)[C@@H](O)[C@@H](OC)[C@H]1OC
MIC (Fusobacterium): 2 µg/mL (≈ 2.59 µM)
MIC (Chlamydia trachomatis): 0.5 µg/mL (≈ 0.648 µM)
MIC (Collinsella aerofaciens): 0.12 µg/mL (≈ 0.155 µM)
ED50 (Streptococcus pneumoniae [1]): > 10 mg/kg
MIC (Clostridium perfringens): 0.25 µg/mL (≈ 0.324 µM)
MIC [2]: 0.5 µg/mL (≈ 0.648 µM)
MIC (Streptococcus [3]): 0.5 µg/mL (≈ 0.648 µM)
MIC (Haemophilus influenzae [4]): 16 µg/mL (≈ 20.7 µM)
MIC [5]: 0.25 µg/mL (≈ 0.324 µM)
ED50 (Staphylococcus aureus [6]): > 100 mg/kg
MIC (Streptococcus pneumoniae [7]): > 128 µg/mL
MIC (Bacteroides fragilis [8]): 8 µg/mL (≈ 10.4 µM)
MIC (Streptococcus [9]): 0.5 µg/mL (≈ 0.648 µM)
MIC (Staphylococcus aureus [10]): 1 µg/mL (≈ 1.3 µM)
ED50 (Streptococcus pyogenes [11]): 0.25 mg/kg
MIC (Streptococcus sanguinis): 0.5 µg/mL (≈ 0.648 µM)
MIC (Streptococcus [12]): 0.5 µg/mL (≈ 0.648 µM)
MIC (Eikenella corrodens): 8 µg/mL (≈ 10.4 µM)
MIC (Staphylococcus aureus [13]): 1 µg/mL (≈ 1.3 µM)
ED50 (Staphylococcus aureus [14]): 3.9 mg/kg
MIC (Staphylococcus aureus [15]): 1 µg/mL (≈ 1.3 µM)
MIC (Streptococcus [16]): 0.5 µg/mL (≈ 0.648 µM)
MIC [17]: 16 µg/mL (≈ 20.7 µM)
MIC (Anaerococcus prevotii): 4 µg/mL (≈ 5.18 µM)
MIC [18]: 8 µg/mL (≈ 10.4 µM)
MIC (Enterococcus faecium): 4 µg/mL (≈ 5.18 µM)
MIC [19]: 8 µg/mL (≈ 10.4 µM)
MIC (Staphylococcus aureus [20]): 1 µg/mL (≈ 1.3 µM)
MIC [21]: 8 µg/mL (≈ 10.4 µM)
MIC (Streptococcus [22]): 0.5 µg/mL (≈ 0.648 µM)
MIC (Cutibacterium acnes): 2 µg/mL (≈ 2.59 µM)
MIC (Bacteroides fragilis [23]): 8 µg/mL (≈ 10.4 µM)
MIC (Streptococcus pneumoniae [24]): 0.25 µg/mL (≈ 0.324 µM)
MIC (Phocaeicola vulgatus): 8 µg/mL (≈ 10.4 µM)
MIC [25]: 16 µg/mL (≈ 20.7 µM)
MIC [26]: 2 µg/mL (≈ 2.59 µM)
MIC (Clostridium septicum): 2 µg/mL (≈ 2.59 µM)
ED50 (Streptococcus pyogenes [27]): 84 mg/kg
MIC (Bacteroides fragilis [28]): 8 µg/mL (≈ 10.4 µM)
ED50 (Streptococcus pyogenes [29]): 1.4 mg/kg
MIC (Haemophilus influenzae [30]): 8 µg/mL (≈ 10.4 µM)
ED50 (Streptococcus pneumoniae [31]): > 100 mg/kg
MIC [32]: 1 µg/mL (≈ 1.3 µM)
MIC (Staphylococcus aureus [33]): 1 µg/mL (≈ 1.3 µM)
MIC (Staphylococcus aureus [34]): 0.5 µg/mL (≈ 0.648 µM)
MIC [35]: 4 µg/mL (≈ 5.18 µM)
MIC (Haemophilus influenzae [36]): 4 µg/mL (≈ 5.18 µM)
MIC (Streptococcus [37]): 1 µg/mL (≈ 1.3 µM)
MIC (Streptococcus [38]): 0.25 µg/mL (≈ 0.324 µM)
MIC (Streptococcus pyogenes [39]): 0.25 µg/mL (≈ 0.324 µM)
MIC (Haemophilus influenzae [40]): 32 µg/mL (≈ 41.5 µM)
MIC (Streptococcus viridans): > 128 µg/mL
MIC (Clostridioides difficile): 0.25 µg/mL (≈ 0.324 µM)
MIC [41]: > 128 µg/mL
ED50 (Streptococcus pyogenes [42]): 0.8 mg/kg
